Measurements: ChEMBL document CHEMBL3526146, “In vitro and in vivo metabolism and pharmacokinetics of BMS-562086, a potent and orally bioavailable corticotropin-releasing factor-1 receptor antagonist” (Drug Metab Dispos, 2012)

Assays:
[1] = test system: Hepatocyte; assay: Detection of compound level in mouse hepatocytes treated with 25 uM of BMS-562086 after 3 hrs by HPLC analysis; type: ADME, cell-based
Summary of the method: (§1)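 Mouse, rat, dog, monkey and human hepatocytes (trypan blue viability checked) at 1.0×10^6 cells/ml in Krebs-Henseleit buffer were incubated with 25 µM compound, in duplicate. Conditions were 37°C, 95/5 O2/CO2, orbital shaking, 3 h. 7-Ethoxycoumarin and 7-hydroxycoumarin (100 µM) served as positive controls, with a cell-free negative control. Reactions were quenched with ice-cold acetonitrile, then sonicated and centrifuged; supernatants were analysed by LC/MS/MS.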

[2] = test system: Hepatocyte; assay: Detection of compound level in human cryopreserved hepatocytes treated with 25 uM of BMS-562086 after 3 hrs by HPLC analysis; type: ADME, cell-based; summary of the method: as §1
[3] = Detection of compound level in cynomolgus monkey cryopreserved hepatocytes treated with 25 uM of BMS-562086 after 3 hrs by HPLC analysis; type: ADME, cell-based, Macaca fascicularis, Hepatocyte; summary of the method: as §1
[4] = Detection of compound level in beagle dog hepatocytes treated with 25 uM of BMS-562086 after 3 hrs by HPLC analysis; type: ADME, cell-based, Canis lupus familiaris, Hepatocyte; summary of the method: as §1
[5] = test system: Hepatocyte; assay: Detection of compound level in rat hepatocytes treated with 25 uM of BMS-562086 after 3 hrs by HPLC analysis; type: ADME, cell-based; summary of the method: as §1
[6] = Apparent permeability from apical to basolateral side in human Caco2 cells; type: ADME, cell-based; conditions: Caco-2
Summary of the method: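 Caco-2 cells (passage 50-60) were seeded at 60,000 cells/cm2 on polycarbonate Transwells and cultured 21-25 days. Transport buffer was HBSS with 2% DMA, pH 7.4. Compound was applied apically at 25 µM at 37°C. Only monolayers with TEER 400-500 Ω cm2 at start and end were used, with mannitol as an integrity probe. Papp = (dQ/dt)/(A×C0).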

## O=c1ccc2ccc(O)cc2o1 [UMBELLIFERONE]
[1]
  Drug metabolism: metabolite_detected
[2]
  Drug metabolism: metabolite_detected
[3]
  Drug metabolism: metabolite_detected
[4]
  Drug metabolism: metabolite_detected
[5]
  Drug metabolism: metabolite_detected

## CCOc1ccc2ccc(=O)oc2c1
[1]
  Drug metabolism: metabolite_detected
[2]
  Drug metabolism: metabolite_detected
[3]
  Drug metabolism: metabolite_detected
[4]
  Drug metabolism: metabolite_detected
[5]
  Drug metabolism: metabolite_detected

## OC[C@@H](O)[C@@H](O)[C@H](O)[C@H](O)CO [MANNITOL]
[6]
  Papp A→B: 0.21 ×10⁻⁶ cm/s
